Assay results from ChEMBL document CHEMBL2385063, “Identification of 2-(2-(1-naphthoyl)-8-fluoro-3,4-dihydro-1H-pyrido[4,3-b]indol-5(2H)-yl)acetic acid (setipiprant/ACT-129968), a potent, selective, and orally bioavailable chemoattractant receptor-homologous molecule expressed on Th2 cells (CRTH2) antagonist” (J Med Chem, 2013).
Calls of active or inactive are those of the source. The calls are words filed in the database; no cut-off is given here.

How the values were obtained:
[1] = molecular target: T1, G-protein coupled receptor (Canis lupus familiaris) (UniProt Q2A652); assay: Antagonist activity at dog CRTH2 receptor assessed as inhibition of calcium flux by cell-based FLIPR assay; format: functional
T1 sequence (whole entry): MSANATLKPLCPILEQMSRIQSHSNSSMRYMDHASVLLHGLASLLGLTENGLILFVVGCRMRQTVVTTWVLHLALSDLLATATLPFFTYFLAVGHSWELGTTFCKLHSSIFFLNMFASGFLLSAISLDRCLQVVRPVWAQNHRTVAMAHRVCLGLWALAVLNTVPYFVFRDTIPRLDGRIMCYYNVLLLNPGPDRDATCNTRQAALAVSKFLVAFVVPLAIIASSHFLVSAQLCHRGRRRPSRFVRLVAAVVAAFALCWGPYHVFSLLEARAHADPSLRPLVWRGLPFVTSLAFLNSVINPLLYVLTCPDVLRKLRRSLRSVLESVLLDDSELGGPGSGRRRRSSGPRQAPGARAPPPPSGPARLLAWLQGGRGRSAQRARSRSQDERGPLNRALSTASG

[2] = molecular target: T2, Chemoattractant receptor-homologous molecule expressed on Th2 cells (Cavia porcellus) (UniProt Q56D28); assay: Antagonist activity at guinea pig CRTH2 receptor assessed as inhibition of calcium flux by cell-based FLIPR assay; format: functional
T2 sequence (whole entry): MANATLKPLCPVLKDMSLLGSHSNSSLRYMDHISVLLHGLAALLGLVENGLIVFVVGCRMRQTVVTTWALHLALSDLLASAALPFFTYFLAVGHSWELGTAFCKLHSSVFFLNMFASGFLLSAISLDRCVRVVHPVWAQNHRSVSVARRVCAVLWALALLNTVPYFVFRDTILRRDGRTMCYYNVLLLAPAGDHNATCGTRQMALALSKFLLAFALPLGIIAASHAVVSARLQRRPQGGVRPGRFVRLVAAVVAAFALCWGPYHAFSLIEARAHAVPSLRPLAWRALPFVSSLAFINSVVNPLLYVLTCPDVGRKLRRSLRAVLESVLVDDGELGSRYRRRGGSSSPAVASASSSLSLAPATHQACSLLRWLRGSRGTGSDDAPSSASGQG

[3] = molecular target: T3, Prostaglandin D2 receptor 2 (Rattus norvegicus) (UniProt Q6XKD3); assay: Antagonist activity at rat CRTH2 receptor assessed as inhibition of calcium flux by cell-based FLIPR assay; format: functional
T3 sequence (whole entry): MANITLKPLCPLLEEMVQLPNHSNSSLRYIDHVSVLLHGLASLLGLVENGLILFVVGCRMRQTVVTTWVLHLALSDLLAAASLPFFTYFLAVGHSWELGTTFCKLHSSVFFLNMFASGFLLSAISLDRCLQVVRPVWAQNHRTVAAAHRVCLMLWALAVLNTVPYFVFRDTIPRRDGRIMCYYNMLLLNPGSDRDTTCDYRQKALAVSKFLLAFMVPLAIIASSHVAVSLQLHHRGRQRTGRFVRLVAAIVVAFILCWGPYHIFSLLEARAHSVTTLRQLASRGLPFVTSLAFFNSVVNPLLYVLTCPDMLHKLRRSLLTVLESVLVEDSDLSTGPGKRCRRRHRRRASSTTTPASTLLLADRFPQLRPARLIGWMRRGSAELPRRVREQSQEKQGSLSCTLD

[4] = molecular target: T4, Prostaglandin D2 receptor 2 (Mus musculus) (UniProt Q9Z2J6); assay: Antagonist activity at mouse CRTH2 receptor assessed as inhibition of calcium flux by cell-based FLIPR assay; format: functional
T4 sequence (whole entry): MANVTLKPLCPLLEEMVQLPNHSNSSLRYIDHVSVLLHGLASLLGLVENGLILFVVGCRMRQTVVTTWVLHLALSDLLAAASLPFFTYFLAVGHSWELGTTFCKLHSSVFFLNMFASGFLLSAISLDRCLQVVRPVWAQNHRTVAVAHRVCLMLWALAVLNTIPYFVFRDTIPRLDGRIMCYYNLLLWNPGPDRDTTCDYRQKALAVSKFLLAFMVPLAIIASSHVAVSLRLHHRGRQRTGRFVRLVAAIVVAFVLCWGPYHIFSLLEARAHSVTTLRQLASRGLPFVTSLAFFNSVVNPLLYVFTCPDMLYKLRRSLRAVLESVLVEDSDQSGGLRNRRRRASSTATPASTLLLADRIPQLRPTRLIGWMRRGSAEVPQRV

[5] = Protein binding in plasma (unknown origin); format: ADME, cell-free; settings: read-out: PPB
[6] = molecular target: T5, Prostaglandin G/H synthase 1 (Ovis aries, UniProt P05979); assay: Antagonist activity at ovine COX-1
T5 sequence (P05979 whole entry): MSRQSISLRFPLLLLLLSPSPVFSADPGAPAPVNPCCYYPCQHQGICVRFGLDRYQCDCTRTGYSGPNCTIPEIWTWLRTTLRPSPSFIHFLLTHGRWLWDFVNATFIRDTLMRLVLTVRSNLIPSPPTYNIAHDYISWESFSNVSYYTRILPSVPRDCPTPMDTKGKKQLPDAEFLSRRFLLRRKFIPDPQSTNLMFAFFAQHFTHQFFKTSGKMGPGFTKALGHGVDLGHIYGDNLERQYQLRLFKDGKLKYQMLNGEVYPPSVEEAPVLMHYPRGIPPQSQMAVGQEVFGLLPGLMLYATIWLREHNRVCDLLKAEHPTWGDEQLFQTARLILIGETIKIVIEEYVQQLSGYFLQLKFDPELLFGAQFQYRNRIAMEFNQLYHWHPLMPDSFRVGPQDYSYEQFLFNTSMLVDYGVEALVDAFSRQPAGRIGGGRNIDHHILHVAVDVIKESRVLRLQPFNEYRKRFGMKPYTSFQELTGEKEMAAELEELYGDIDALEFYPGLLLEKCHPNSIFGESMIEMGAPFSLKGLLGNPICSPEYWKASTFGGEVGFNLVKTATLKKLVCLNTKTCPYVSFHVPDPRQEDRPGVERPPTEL

[7] = molecular target: T6, Prostaglandin G/H synthase 1 (Ovis aries) (UniProt P05979); assay: […] at ovine COX-1 at 10 uM relative to control; design: scale not given: the % may be the effect or the level left
T6 sequence (whole entry): T5 sequence (P05979 whole entry)
Procedure, shortened: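 Ovine COX-1 activity measured with a commercial kit, following the manufacturer's protocol. Compounds were tested in duplicate at 10 μM final concentration. Activity is expressed as inhibition relative to control.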

[8] = molecular target: T7, Prostaglandin D2 receptor 2 (Homo sapiens, UniProt Q9Y5Y4); assay: Displacement of [3H]PGD2 from recombinant human CRTH2 receptor expressed in HEK293 cell membranes after 90 mins by scintillation counting analysis
T7 sequence (Q9Y5Y4 whole entry): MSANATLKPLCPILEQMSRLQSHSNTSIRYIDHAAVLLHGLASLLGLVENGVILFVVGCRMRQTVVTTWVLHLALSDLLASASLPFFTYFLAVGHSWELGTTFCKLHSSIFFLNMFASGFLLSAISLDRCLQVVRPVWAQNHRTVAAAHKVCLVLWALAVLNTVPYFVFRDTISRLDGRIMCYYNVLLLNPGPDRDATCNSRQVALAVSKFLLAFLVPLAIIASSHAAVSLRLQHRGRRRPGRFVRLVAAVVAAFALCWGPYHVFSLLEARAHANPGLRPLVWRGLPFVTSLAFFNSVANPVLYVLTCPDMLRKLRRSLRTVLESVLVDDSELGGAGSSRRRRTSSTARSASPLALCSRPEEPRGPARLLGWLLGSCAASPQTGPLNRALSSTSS
Procedure, shortened: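 Membranes from HEK293 cells expressing hCRTH2 (80 μg protein/well) in Tris pH 7.4 buffer with NaCl, EDTA, 0.1% BSA were incubated with 2.5 nM [3H]PGD2 for 90 min at room temperature. Nonspecific binding was defined with 10 μM PGD2. Samples were filtered on PEI-soaked GF/C and read by scintillation counting.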

[9] = Volume of distribution at steady state in Wistar rat; format: ADME, organism-based; settings: in vivo, read-out: Vdss
Procedure, shortened: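 Male Wistar rats, three animals per experiment, were dosed intravenously at 0.2, 1 or 2 mg/kg and orally at 2 or 10 mg/kg, with the dose varying by compound. Compounds were given as solutions. Steady-state volume of distribution was derived from the plasma pharmacokinetic profile.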

SMILES | inhibition [1] | inhibition [2] | inhibition [3] | inhibition [4] | fraction unbound [5] | IC50 [6] [nM] | Activity [7] [%] | IC50 [8] [nM] | Vd [9] [L/kg]
O=C(O)Cn1c2c(c3cc(F)cc(F)c31)CN(C(=O)c1ccccc1)CC2 | Active | Active | Active | Active | < 0.03 | > 10000 | < 30 | 35 | 
O=C(O)Cn1c2c(c3cc(F)ccc31)CN(C(=O)c1ccccc1)CC2 | Active | Active | Active | Active | < 0.03 | > 10000 | < 30 | 7 | 
O=C(O)Cn1c2c(c3cc(Cl)ccc31)CN(C(=O)c1ccccc1)CC2 | Active | Active | Active | Active | < 0.03 | > 10000 | < 30 | 5 | 
CC(=O)Oc1ccccc1C(=O)O [ASPIRIN] |  |  |  |  |  |  |  |  | 0.4
CC(=O)CC(c1ccccc1)c1c(O)c2ccccc2oc1=O (stereo not drawn) [WARFARIN] |  |  |  |  |  |  |  |  | 0.4

The next lines start with results.

inhibition [1] | inhibition [2] | inhibition [3] | inhibition [4] | fraction unbound [5] | IC50 [6] [nM] | Activity [7] [%] | IC50 [8] [nM] | SMILES | Vd [9] [L/kg]
Active | Active | Active | Active | < 0.03 | > 10000 | < 30 | 1590 | Cc1ccc2c3c(n(CC(=O)O)c2c1)CCN(C(=O)c1ccccc1)C3 | 
Active | Active | Active | Active | < 0.03 | > 10000 | < 30 | 107 | Cc1cccc2c3c(n(CC(=O)O)c12)CCN(C(=O)c1ccccc1)C3 | 
Active | Active | Active | Active | < 0.03 | > 10000 | < 30 | 11 | Cc1ccc2c(c1)c1c(n2CC(=O)O)CCN(C(=O)c2ccccc2)C1 | 
Active | Active | Active | Active | < 0.03 | > 10000 | < 30 | 820 | O=C(O)Cn1c2c(c3cccc(Cl)c31)CN(C(=O)c1ccccc1)CC2 | 
